According to ChEMBL document CHEMBL1126119, “3',3'-Difluoro-3'-deoxythymidine: comparison of anti-HIV activity to 3'-fluoro-3'-deoxythymidine” (J Med Chem, 1992):

Experiments:
MT4 [1] = assay: Concentration required to reduce the number of viable cells in the untreated MT-4 cell culture; format: functional; settings: Homo sapiens, read-out: CD50 (the source's name)
In short: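 Uninfected, untreated MT4 cell cultures were used. CD50 is the cytotoxic dose that reduces the number of viable cells by 50%.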

MT4 [2] = assay: Concentration required to affect a 50% reduction in the cytopathic effect of HIV for MT-4 cells; format: functional; settings: Homo sapiens, read-out: ED50 (the source's name)
In short: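 HIV-infected MT4 cell cultures were used. ED50 is the dose that gives a 50% reduction in the HIV-induced cytopathic effect.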

[3] = molecular target: Human immunodeficiency virus type 1 reverse transcriptase (Human immunodeficiency virus 1, UniProt Q72547); assay: Concentration required to inhibit HIV reverse transcriptase

How did the CC50 (MT4 [1]) turn out when `Cc1cn([C@H]2CC(F)(F)[C@@H](CO)O2)c(=O)[nH]c1=O` was run?
The CC50 was 48.4 µM.

What about the EC50 (MT4 [2]) of the same compound?
Its EC50 is 38.6 µM.

And the IC50 [3]?
The IC50 was 8.8 µM.

`Cc1cn([C@H]2CC[C@@H](CO)O2)c(=O)[nH]c1=O` was tested. Which CC50 (MT4 [1]) did it give?
Its CC50 is > 625 µM.

And the EC50 (MT4 [2])?
Its EC50 is 6 µM.

And the IC50 [3]?
Its IC50 is < 0.05 µM.

`Cc1cn([C@H]2C[C@H](F)[C@@H](CO)O2)c(=O)[nH]c1=O` [ALOVUDINE] was tested. Which CC50 (MT4 [1]) did it give?
Its CC50 is 0.197 µM.

What about the EC50 (MT4 [2]) of the same compound?
The EC50 was 0.001 µM.

What about the IC50 [3] of the same compound?
Its IC50 is < 0.05 µM.

Which results are given for `Cc1cn([C@H]2C[C@H](N=[N+]=[N-])[C@@H](CO)O2)c(=O)[nH]c1=O` [ZIDOVUDINE]?
CC50 (MT4 [1]): 20 µM; EC50 (MT4 [2]): 0.004 µM; IC50 [3]: 0.04 µM
